Screens from PubChem BioAssay.
M1 ag parental: counter-screen for M1 agonists: effect in parental CHO-K1 cells; Fluo-8 calcium fluorescence; scaled to maximal ATP response, vehicle zero; activation, % at 3 µM; 0.48% of 360,000 active; AID 602248; in the data active = activation above about 15%;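 also: untransfected CHO-K1 host cells lacking M1 receptor as counterscreen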
M1 PAM parental: M1 PAM counterscreen hit in parental CHO-K1 cells | activation, % at 3 µM | AID 602247 | ATP EC20, Fluo-8 calcium fluorescence; 0% at ATP EC20, 100% at ATP max | 0.02% of 360,000 active;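 active = activation above the run cutoff, the mean activation of all test compounds plus 3 SD, cut at about 40% in these data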;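 also: peak over basal fluorescence ratio in a 140 s read after ATP addition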
CHRM5 antagonist: antagonists of human muscarinic M5 receptor (CHRM5) | P08912 | CHO-hM5 cells, Fluo-8 calcium fluorescence, ACh EC80 | inhibition, % at 3 µM | 0.59% of 360,000 active;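 active = inhibition above a per-plate cutoff, the mean of that plate's test compounds plus 3 SD, cut at about 27% in these data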;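 also: 0% = acetylcholine EC80 with DMSO and 100% = DMSO without agonist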
Target sequence (P08912 whole entry, looked up): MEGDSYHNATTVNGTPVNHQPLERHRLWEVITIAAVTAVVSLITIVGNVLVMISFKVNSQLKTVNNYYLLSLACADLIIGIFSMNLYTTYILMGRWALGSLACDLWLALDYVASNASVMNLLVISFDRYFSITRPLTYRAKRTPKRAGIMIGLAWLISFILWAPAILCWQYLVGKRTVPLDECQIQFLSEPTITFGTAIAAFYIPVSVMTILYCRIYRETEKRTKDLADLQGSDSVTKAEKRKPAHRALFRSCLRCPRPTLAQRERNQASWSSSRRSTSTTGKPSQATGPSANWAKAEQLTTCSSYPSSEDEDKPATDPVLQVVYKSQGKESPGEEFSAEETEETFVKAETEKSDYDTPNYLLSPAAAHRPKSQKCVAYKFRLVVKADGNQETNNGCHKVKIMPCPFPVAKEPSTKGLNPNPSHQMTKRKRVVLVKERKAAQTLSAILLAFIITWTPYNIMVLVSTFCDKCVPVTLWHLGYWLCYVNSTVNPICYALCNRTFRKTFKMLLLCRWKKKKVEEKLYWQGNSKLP
CHO-K1 Ca antag: M1 antagonist counterscreen hit in parental CHO-K1 cells. ATP-induced calcium, Fluo-8 fluorescence. inhibition, % at 3 µM. 0.6% of 360,000 active;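 active = inhibition above a per-plate cutoff, the plate's mean sample inhibition plus 3 SD, cut at about 24% in these data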;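 also: 0% = DMSO plus EC80 ATP and 100% = DMSO alone without ATP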
CHRM5 agonist: agonists of human muscarinic M5 receptor (CHRM5). CHO-K1 hM5 cells, Fluo-8 calcium fluorescence; 0% DMSO wells, 100% maximal acetylcholine response. activation, % at 3 µM. 0.19% of 360,000 active. AID 624037;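 active = activation above the run's mean over test compounds plus 3 SD, cut at about 23% in these data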;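 also: signal is peak over basal fluorescence ratio across the kinetic read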
CHRM5 PAM: CHRM5 positive allosteric modulation | P08912 | CHO-K1 hM5, Fluo-8 calcium, ACh EC20 PAM; 0% = ACh EC20, 100% = ACh EC100 | activation, % at 3 µM | 0.3% of 360,000 active | AID 624038;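 active = activation above the run cutoff, the mean activation of all test compounds plus 3 SD, cut at about 18% in these data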
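Assay system: CHO-K1 hM5 cells. Also added: acetylcholine at EC20 concentration, added after compound. Dosing: 3 µM, single dose. Times: compound preincubation 140 s before EC20 acetylcholine addition. Signal: Fluo-8 calcium fluorescence. Measure: % activation relative to EC20 and EC100 ACh responses. Repeats: singlicate, one well per test compound.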
An asterisk follows results filed as active. In the library only some 1.7% were active in any assay of this set; here they are far more common.

What do the screens show for `CCOc1ccc(NC(=O)COc2ccc(C(=O)NCCc3ccccc3)cc2)cc1`?
M1 ag parental: 0.5; M1 PAM parental: -11.6; CHRM5 antagonist: -0.8; CHO-K1 Ca antag: 29.3*; CHRM5 agonist: -3.2; CHRM5 PAM: -3.8

Results for COc1ccc(C(=O)c2cnc(C(C)C)n2C)cc1 ?
M1 ag parental: 0.9; M1 PAM parental: 8.1; CHRM5 antagonist: -1.9; CHO-K1 Ca antag: -16.0; CHRM5 agonist: 1.2; CHRM5 PAM: -1.1

What do the screens show for `O=C1C=CC(=Nc2cccc3c2C(=O)c2ccccc2-3)O1`?
M1 ag parental: 10.0; M1 PAM parental: 16.6; CHRM5 antagonist: 12.0; CHO-K1 Ca antag: -2.6; CHRM5 agonist: 45.0*; CHRM5 PAM: -13.6

What do the screens show for `CCc1ccc([C@H]2C[C@H]3[C@H]4C(=O)N(c5ccccc5)C(=O)[C@H]4CC(=O)[C@@H]3CN2S(=O)(=O)c2ccc(C)cc2)cc1`?
M1 ag parental: 0.4; M1 PAM parental: 2.3; CHRM5 antagonist: 7.7; CHO-K1 Ca antag: 5.3; CHRM5 agonist: 1.1; CHRM5 PAM: -5.3

What do the screens show for `CCN1/C(=C/c2ccc3cccc(C)c3[n+]2CC)Sc2ccccc21`?
M1 ag parental: 9.9; M1 PAM parental: 7.7; CHRM5 antagonist: 27.2*; CHO-K1 Ca antag: 23.6; CHRM5 agonist: 6.1; CHRM5 PAM: -6.9

Results for CC(C)[C@@H]1CC[C@@H](C)C[C@H]1OC(=O)C[n+]1cc(-c2ccc(Cl)cc2)n2c1CCCCC2 ?
M1 ag parental: 3.3; M1 PAM parental: 12.5; CHRM5 antagonist: 77.3*; CHO-K1 Ca antag: 8.8; CHRM5 agonist: -18.5; CHRM5 PAM: -31.8

What do the screens show for `O=C(N/N=C/c1ccc(Cl)cc1Cl)c1cccc(N2CCCC2=O)c1`?
M1 ag parental: 0.2; M1 PAM parental: 4.4; CHRM5 antagonist: 8.9; CHO-K1 Ca antag: -0.4; CHRM5 agonist: -3.5; CHRM5 PAM: -4.7

How did CCC(C)N1CCN(S(=O)(=O)c2ccc3ccccc3c2)CC1 (stereo unspecified) do in these assays?
M1 ag parental: -0.9; M1 PAM parental: 7.5; CHRM5 antagonist: 11.6; CHO-K1 Ca antag: 3.0; CHRM5 agonist: -9.2; CHRM5 PAM: -0.3

Results for COC(=O)c1sc(NC(=O)c2cc(-c3ccccc3)nc3ccccc23)c(C#N)c1C ?
M1 ag parental: 9.5; M1 PAM parental: 13.3; CHRM5 antagonist: 6.5; CHO-K1 Ca antag: -4.6; CHRM5 agonist: 7.9; CHRM5 PAM: -5.3

What do the screens show for `O=C1CCCC2=C1C(c1cccc(O)c1)C1=C(N2)c2ccccc2C1=O` (stereo unspecified)?
M1 ag parental: 0.1; M1 PAM parental: 11.4; CHRM5 antagonist: -9.6; CHO-K1 Ca antag: -5.8; CHRM5 agonist: 4.6; CHRM5 PAM: 18.2*

How did Cc1ccc(S(=O)(=O)/N=C2/NC(=O)/C(=C/c3cc([N+](=O)[O-])ccc3O)S2)cc1 do in these assays?
M1 ag parental: 19.8*; M1 PAM parental: -20.9; CHRM5 antagonist: 8.2; CHO-K1 Ca antag: 14.9; CHRM5 agonist: 49.0*; CHRM5 PAM: -18.0

How did Cc1ccccc1-c1cc(C(=O)Nc2sc(C(=O)OC(C)C)c(C)c2C#N)c2ccccc2n1 do in these assays?
M1 ag parental: 5.0; M1 PAM parental: -4.2; CHRM5 antagonist: 17.1; CHO-K1 Ca antag: 35.0*; CHRM5 agonist: 6.1; CHRM5 PAM: -9.4

What do the screens show for `CCOC(=O)C1CCCN(C(=S)Nc2ccc(S(=O)(=O)N3CCOCC3)cc2)C1` (stereo unspecified)?
M1 ag parental: 0.7; M1 PAM parental: 5.9; CHRM5 antagonist: 9.2; CHO-K1 Ca antag: -9.6; CHRM5 agonist: 41.8*; CHRM5 PAM: -13.8

Results for O=C1CC(C(=O)N2CCc3ccccc32)CN1c1cccc(C(F)(F)F)c1 (stereo unspecified) ?
M1 ag parental: 0.2; M1 PAM parental: 5.4; CHRM5 antagonist: 10.2; CHO-K1 Ca antag: -13.9; CHRM5 agonist: -1.4; CHRM5 PAM: -2.8

What do the screens show for `Cc1cccc(NC(=O)c2c(F)c(F)c(F)c(F)c2F)c1`?
M1 ag parental: 1.2; M1 PAM parental: 0.6; CHRM5 antagonist: 3.9; CHO-K1 Ca antag: 6.4; CHRM5 agonist: -6.5; CHRM5 PAM: -7.7

Results for CCOc1ccc(N2CC(C(=O)Nc3ccc(S(=O)(=O)N4CCCCC4)cc3)CC2=O)cc1 (stereo unspecified) ?
M1 ag parental: -0.3; M1 PAM parental: 14.6; CHRM5 antagonist: -2.8; CHO-K1 Ca antag: 68.3*; CHRM5 agonist: -2.7; CHRM5 PAM: -6.3

Results for O=C(Nc1ccc(F)cc1)Nc1ccc(N2CCCC2)c(S(=O)(=O)Nc2ccccc2Cl)c1 ?
M1 ag parental: 7.9; M1 PAM parental: 5.6; CHRM5 antagonist: 28.7*; CHO-K1 Ca antag: 16.7; CHRM5 agonist: 2.7; CHRM5 PAM: -14.4

How did Cc1ccccc1C(=O)N=c1ccn(-c2nc3ccccc3nc2NS(=O)(=O)c2ccccc2)cc1 do in these assays?
M1 ag parental: 0.3; M1 PAM parental: 12.2; CHRM5 antagonist: 12.0; CHO-K1 Ca antag: -11.1; CHRM5 agonist: -5.3; CHRM5 PAM: -0.1

What do the screens show for `Cn1nc(CC(=O)Nc2ccc3c(c2)OCCO3)c2ccccc2c1=O`?
M1 ag parental: 11.8; M1 PAM parental: -10.7; CHRM5 antagonist: 32.4*; CHO-K1 Ca antag: 27.5*; CHRM5 agonist: 5.6; CHRM5 PAM: -7.6

What do the screens show for `O=C(c1cc(-c2ccc(Cl)cc2Cl)on1)N1CCN(C(=O)c2ccco2)CC1`?
M1 ag parental: -0.5; M1 PAM parental: -6.8; CHRM5 antagonist: -2.8; CHO-K1 Ca antag: 24.5*; CHRM5 agonist: -4.9; CHRM5 PAM: -4.9

How did Cc1cc2nc(-c3cccnc3SCC(=O)NC(C)C)[nH]c2cc1C do in these assays?
M1 ag parental: 15.6*; M1 PAM parental: 14.6; CHRM5 antagonist: 3.9; CHO-K1 Ca antag: -2.6; CHRM5 agonist: 0.5; CHRM5 PAM: 2.8

How did O=C(c1cccc(Oc2ccc([N+](=O)[O-])cc2Cl)c1)N1CCCCC1 do in these assays?
M1 ag parental: 2.4; M1 PAM parental: 16.8; CHRM5 antagonist: 2.1; CHO-K1 Ca antag: 1.0; CHRM5 agonist: -4.3; CHRM5 PAM: -4.0

How did O=C(N/N=C/c1cc(Br)cc(Br)c1O)c1cccc(N2CCCC2=O)c1 do in these assays?
M1 ag parental: -0.7; M1 PAM parental: 0.9; CHRM5 antagonist: 1.7; CHO-K1 Ca antag: 33.9*; CHRM5 agonist: 0.3; CHRM5 PAM: 9.9

How did Cc1ccc(C(=O)NCCc2nnc3ccc(SCC(=O)Nc4cc(C)on4)nn23)cc1 do in these assays?
M1 ag parental: 0.0; M1 PAM parental: -22.2; CHRM5 antagonist: 0.3; CHO-K1 Ca antag: 3.4; CHRM5 agonist: 1.3; CHRM5 PAM: 6.0

Results for CC(C)(C)CC(=O)Nc1ccccc1N1CCN(c2ccccc2)CC1 ?
M1 ag parental: -0.9; M1 PAM parental: -11.4; CHRM5 antagonist: 3.8; CHO-K1 Ca antag: -2.3; CHRM5 agonist: -1.6; CHRM5 PAM: -3.7
